Each structure is given as a SMILES string. Active and inactive are the calls of the source. No cut-off for these calls is given here.

inhibition, IC50 and Activity data for seven compounds are collected here from ChEMBL document CHEMBL1287657, “Synthesis and biological activities of new furo[3,4-b]carbazoles: potential topoisomerase II inhibitors” (Eur J Med Chem, 2010).

The target in test [1] is DNA topoisomerase 2-alpha (Homo sapiens) (UniProt P11388). In words: Inhibition of human topoisomerase 2-mediated relaxation of supercoiled PUC19 DNA at 20 to 50 uM uM after 20 mins using ethidium bromide staining by agarose gel electrophoresis. The gist of the method: (§1)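 Native supercoiled pUC19 plasmid (350 ng) incubated with 4 units human topoisomerase II, with or without compound at several concentrations; etoposide run as reference. Relaxation/cleavage products separated by gel electrophoresis and scored for supercoiled, relaxed and broken DNA forms.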
DNA topoisomerase 2-alpha (Homo sapiens), sequence (P11388 whole entry): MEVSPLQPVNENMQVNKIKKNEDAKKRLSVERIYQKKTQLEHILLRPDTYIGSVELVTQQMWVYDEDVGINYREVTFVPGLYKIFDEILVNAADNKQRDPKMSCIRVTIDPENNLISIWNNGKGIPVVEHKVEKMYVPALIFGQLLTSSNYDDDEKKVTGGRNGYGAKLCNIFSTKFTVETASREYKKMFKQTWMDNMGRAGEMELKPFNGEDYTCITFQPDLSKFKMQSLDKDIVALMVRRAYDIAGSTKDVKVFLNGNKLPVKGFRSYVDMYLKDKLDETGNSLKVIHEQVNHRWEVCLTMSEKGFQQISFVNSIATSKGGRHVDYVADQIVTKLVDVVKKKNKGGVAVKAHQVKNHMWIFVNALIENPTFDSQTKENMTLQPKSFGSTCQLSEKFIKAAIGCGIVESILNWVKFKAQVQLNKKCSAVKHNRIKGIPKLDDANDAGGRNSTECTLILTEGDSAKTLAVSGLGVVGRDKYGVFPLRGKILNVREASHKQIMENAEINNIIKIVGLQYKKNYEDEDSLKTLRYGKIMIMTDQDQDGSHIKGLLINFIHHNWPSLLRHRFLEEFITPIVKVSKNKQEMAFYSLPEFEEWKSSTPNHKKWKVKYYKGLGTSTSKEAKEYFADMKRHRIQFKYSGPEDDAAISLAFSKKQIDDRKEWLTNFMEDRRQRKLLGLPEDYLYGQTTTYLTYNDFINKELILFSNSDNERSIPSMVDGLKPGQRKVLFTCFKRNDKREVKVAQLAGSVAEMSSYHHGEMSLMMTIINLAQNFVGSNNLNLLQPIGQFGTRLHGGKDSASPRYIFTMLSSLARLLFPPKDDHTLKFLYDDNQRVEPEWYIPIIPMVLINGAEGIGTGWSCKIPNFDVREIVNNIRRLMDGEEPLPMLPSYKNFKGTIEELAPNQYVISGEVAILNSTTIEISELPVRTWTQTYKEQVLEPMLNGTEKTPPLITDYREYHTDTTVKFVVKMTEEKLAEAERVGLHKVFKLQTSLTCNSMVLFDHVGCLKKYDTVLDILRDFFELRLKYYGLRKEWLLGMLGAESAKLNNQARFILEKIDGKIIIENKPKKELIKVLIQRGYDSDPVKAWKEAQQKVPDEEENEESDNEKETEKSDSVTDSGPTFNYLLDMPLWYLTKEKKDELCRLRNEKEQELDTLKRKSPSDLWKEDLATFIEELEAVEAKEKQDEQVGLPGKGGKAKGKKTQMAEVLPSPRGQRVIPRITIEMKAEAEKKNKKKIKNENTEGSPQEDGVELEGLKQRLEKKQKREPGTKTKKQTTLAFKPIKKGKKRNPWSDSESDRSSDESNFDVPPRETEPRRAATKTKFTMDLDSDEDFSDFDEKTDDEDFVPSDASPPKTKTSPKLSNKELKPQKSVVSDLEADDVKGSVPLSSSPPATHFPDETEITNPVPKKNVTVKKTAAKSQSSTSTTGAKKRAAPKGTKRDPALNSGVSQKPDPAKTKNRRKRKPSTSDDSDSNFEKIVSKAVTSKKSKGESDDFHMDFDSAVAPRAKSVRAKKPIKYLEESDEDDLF

The target is the same in test [2]. In words: Inhibition of human topoisomerase 2-mediated relaxation of supercoiled PUC19 DNA at 1 to 100 uM uM after 20 mins using ethidium bromide staining by agarose gel electrophoresis. The gist of the method:
as §1

Test [3] relates to HL-60. In words: Cytotoxicity against human HL60 cells. The test is classed as functional, cell-based.
The nature of test [4]: Cytotoxicity against human HL60/MX2 cells. It is filed as functional, cell-based.
Test [5] relates to Calf thymus DNA. In words: Binding affinity to calf thymus DNA assessed as change in melting temperature. The test is classed as nucleic-acid assay. The following applies: Bos taurus.

Turning to `O=C1OCc2cc3c([nH]c4ccccc43)c(-c3ccc4c(c3)OCO4)c21`, the inhibition entry in test [1] is “inactive”.
The same measure, in the same setting: then `COc1ccc(-c2c3c(cc4c2[nH]c2ccccc24)COC3=O)cc1`, with “inactive”; and `COc1cc(OC)cc(-c2c3c(cc4c2[nH]c2ccccc24)COC3=O)c1`, with “inactive”.
Same read-out and setting: then `COc1cc([C@@H]2c3cc4c(cc3[C@@H](O[C@@H]3O[C@@H]5CO[C@@H](C)O[C@H]5[C@H](O)[C@H]3O)[C@H]3COC(=O)[C@H]23)OCO4)cc(OC)c1O`, with “Active”; and `COc1cc(-c2c3c(cc4c2[nH]c2ccccc24)COC3=O)cc(OC)c1OC`, with “inactive”.
The term IC50 denotes the concentration needed to halve the response being measured. On to `COc1cc(-c2c3c(cc4c2[nH]c2ccccc24)COC3=O)cc(O)c1O`, for which the inhibition entry in test [2] and in test [1] was “Active” throughout. The IC50 worked out at 150 nM in test [3] and 170 nM in test [4]. The outcome in test [5] was inactive.
Regarding `COc1ccc(-c2c3c(cc4c2[nH]c2ccccc24)COC3=O)cc1OC`, the result in test [5] was inactive. The inhibition result in test [1] is “inactive”.
